# Results taken from publication PMC12505120 (RSC Advances, 2025).
# Where two headings read alike, the source gives them in different places.
# Assays:
# [1] = target: HSA (Homo sapiens, UniProt P02768); test: HSA tryptophan fluorescence quenching; assay type: binding; conditions: for Stern–Volmer quenching constant Ksv × 10^4: values × 10^4, HSA 2.5 μM, Tris–HCl pH 7.4, 10% DMSO, 24 h; for ΔG: ΔG = −RT ln Kb; for predominant interaction mode with HSA: according to Ross's proposal from the signs of ΔH and ΔS
# HSA, sequence (P02768 25-609): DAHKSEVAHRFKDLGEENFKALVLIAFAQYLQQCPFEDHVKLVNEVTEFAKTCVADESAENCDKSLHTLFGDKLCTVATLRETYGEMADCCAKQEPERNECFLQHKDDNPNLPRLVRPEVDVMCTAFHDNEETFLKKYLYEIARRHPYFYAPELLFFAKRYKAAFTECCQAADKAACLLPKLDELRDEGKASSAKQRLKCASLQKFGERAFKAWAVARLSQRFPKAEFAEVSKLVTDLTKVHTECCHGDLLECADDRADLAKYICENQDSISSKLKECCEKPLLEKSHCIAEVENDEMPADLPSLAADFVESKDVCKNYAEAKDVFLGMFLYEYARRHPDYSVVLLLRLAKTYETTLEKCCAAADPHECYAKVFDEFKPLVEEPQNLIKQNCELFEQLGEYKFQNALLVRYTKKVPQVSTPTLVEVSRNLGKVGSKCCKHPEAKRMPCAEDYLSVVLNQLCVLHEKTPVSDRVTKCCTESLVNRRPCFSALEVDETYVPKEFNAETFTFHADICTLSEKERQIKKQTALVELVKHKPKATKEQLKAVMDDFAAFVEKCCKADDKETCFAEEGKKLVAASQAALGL
# Outline: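 HSA in Tris–HCl (4.5 mM Trizma HCl, 0.5 mM Trizma base, 50 mM NaCl) held at 2.5 μM with test compound at 1, 2.5, 5, 10, 15, 20, 25 or 30 μM, using 10% DMSO. Incubated 24 h in a water bath at 300 K or 310 K. Excitation 270 nm, emission 300–500 nm, triplicates. Intensity at 330 nm fitted to Stern–Volmer (F0/F vs [Q]) and log((F0−F)/F) vs log[Q]. ΔG = −RT ln Kb.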
# [2] = tested on: bovine serum albumin (BSA); conditions: cited from earlier work
SMILES,ΔS ([1]; T 300 K) [J mol^−1 K^−1],Stern–Volmer quenching constant Ksv × 10^4 ([1]; T 300 K) [M^−1],ΔG ([1]; T 300 K) [kcal/mol],ΔS ([1]; T 310 K) [J mol^−1 K^−1],Stern–Volmer quenching constant Ksv × 10^4 ([1]; T 310 K) [M^−1],ΔG ([1]; T 310 K) [kcal/mol],predominant interaction mode with HSA [1],fluorescence quenching mechanism ([1]; from temperature dependence of Ksv at 300 and 310 K),binding constant to BSA ([2]; HPBI complexed with benzoxaborole) [M⁻¹],binding constant to BSA ([2]; free HPBI) [M⁻¹]
COc1ccc(/C=C/c2ccc(B3OC(C)(C)C(C)(C)O3)cc2)cc1 [3b],82.1,5.91,-5.69,83.3,8.69,-6.36,hydrophobic interactions,dynamic fluorescence quenching mechanism,–,–
COc1ccc(/C=C/c2cccc3c2COB3O)cc1 [5a],105.1,10.1,-7,122.4,17.7,-8.58,hydrophobic interactions,–,–,–
COc1ccc(/C=C/c2ccc(B(O)O)cc2)cc1 [7a],74.5,1.05,-6.69,22.9,0.53,-3.08,electrostatic forces,–,–,–
"Oc1ccccc1-c1nc2ccccc2[nH]1 [HPBI, 2-(2-hydroxyphenyl)benzimidazole]",–,–,–,–,–,–,–,–,1.2e+06,20000
